≈ marks a conversion by molar mass, not a printed value.
Columns and labels:
[1] = molecular target: T1, Calcitonin gene-related peptide type 1 receptor (Homo sapiens, UniProt O60894+Q16602); assay: Displacement of [125I]CGRP from human CGRP receptor in human SK-N-MC cells measured after 2 hrs by scintillation counting analysis; format: cell-based
Cytochrome P450 3A4 = Cytochrome P450 3A4 (Homo sapiens, UniProt P08684); assay: Time dependent inhibition of CYP3A4 (unknown origin) measured after 30 mins; format: ADME
Chain of Cytochrome P450 3A4 (P08684 whole entry): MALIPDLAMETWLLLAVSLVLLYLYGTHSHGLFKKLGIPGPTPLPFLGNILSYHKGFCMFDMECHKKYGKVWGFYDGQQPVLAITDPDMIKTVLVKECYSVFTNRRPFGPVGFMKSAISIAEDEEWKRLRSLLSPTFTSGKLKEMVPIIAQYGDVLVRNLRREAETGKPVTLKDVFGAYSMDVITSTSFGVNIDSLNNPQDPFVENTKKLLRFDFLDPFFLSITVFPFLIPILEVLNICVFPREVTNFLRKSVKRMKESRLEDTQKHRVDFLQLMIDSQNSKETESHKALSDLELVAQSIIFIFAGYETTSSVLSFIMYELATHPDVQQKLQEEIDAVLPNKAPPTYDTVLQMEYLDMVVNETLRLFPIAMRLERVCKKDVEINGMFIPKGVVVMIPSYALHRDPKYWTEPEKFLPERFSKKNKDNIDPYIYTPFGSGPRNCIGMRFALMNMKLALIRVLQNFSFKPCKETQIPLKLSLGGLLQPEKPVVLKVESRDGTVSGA

[2] = Microsomal stability in monkey microsomes assessed as parent compound remaining at […] measured after 10 mins; format: ADME, Macaca mulatta, Liver, Microsome; settings: rhesus monkey, read-out: Stabilty
[3] = Microsomal stability in human liver microsomes assessed as parent compound remaining at […] measured after 10 mins; format: ADME; settings: read-out: Stabilty
[4] = Microsomal stability in rat microsomes assessed as parent compound remaining at […] measured after 10 mins; format: ADME, Microsome; settings: read-out: Stabilty
[5] = Permeability form basolateral to apical side in human Caco2 cells; format: ADME, cell-based; settings: Caco-2, read-out: permeability
[6] = Total plasma concentration in human CGRPalpha-induced migraine marmoset model at 3 mg/kg, sc measured after 15 to 105 mins; format: ADME, organism-based, Callithrix jacchus; settings: in vivo, time 15-105 min
Method in brief: (§1)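 In anesthetized marmosets given the antagonist sc at 0 min and iv hαCGRP (10 µg/kg) at −30, +15, +60 and +105 min, total plasma levels were taken at the 15, 60 and 105 min postdose test times.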

Callithrix jacchus [7] = assay: Antimigraine activity in human CGRPalpha-induced migraine marmoset model assessed as reduction in facial blood flow at 7 mg/kg, sc administered 30 mins after CGRPalpha stimulation measured after 105 mins by laser doppler method relative to control; format: functional; parameters: scale not given: the % may be the effect or the level left; settings: 1.75 h
Method in brief: (§2)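 Marmosets were anesthetized. Facial blood flow was raised by iv hαCGRP (10 µg/kg) given at −30, +15, +60 and +105 min relative to sc antagonist dosing at 0 min. Blood flow was read by laser Doppler flowmetry. Inhibition of the CGRP-induced increase was expressed against the predose vehicle control response at −30 min.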

[8] = Solubility in phosphate buffer at pH 7 using amorphous form of sample; format: physicochemical
Method in brief: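 Solubility of the amorphous solid was measured in 50 mM phosphate buffer, pH 7.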

Callithrix jacchus [9] = assay: Antimigraine activity in human CGRPalpha-induced migraine marmoset model assessed as reduction in facial blood flow at 3 mg/kg, sc administered 30 mins after CGRPalpha stimulation measured after 15 to 105 mins by laser doppler method relative to control; format: functional; parameters: scale not given: the % may be the effect or the level left; settings: time 15-105 min; method in brief: as §2
[10] = Permeability of compound at pH 7.4 by PAMPA assay; format: ADME; settings: read-out: permeability
[11] = Oral bioavailability in rat at 10 mg/kg; format: ADME, organism-based; settings: in vivo
Method in brief: (§3)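 Rats received a single 10 mg/kg oral dose in 80% PEG400/10% DMAC/10% Tween 80.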

[12] = Fraction unbound in plasma of human CGRPalpha-induced migraine marmoset model at 7 mg/kg, sc measured after 15 to 105 mins; format: ADME, organism-based, Callithrix jacchus; settings: time 15-105 min
[13] = Permeability form apical to basolateral side in human Caco2 cells; format: ADME, cell-based; settings: Caco-2, read-out: permeability
[14] = molecular target: T1, Calcitonin gene-related peptide type 1 receptor; assay: Antagonist activity against human CGRP receptor in human SK-N-MC cells assessed as inhibition of CGRP-stimulated cAMP production; format: functional, cell-based
Callithrix jacchus [15] = assay: Antimigraine activity in human CGRPalpha-induced migraine marmoset model assessed as reduction in facial blood flow at 7 mg/kg, sc administered 30 mins after CGRPalpha stimulation measured after 60 mins by laser doppler method relative to control; format: functional; parameters: scale not given: the % may be the effect or the level left; settings: 1 h; method in brief: as §2
Callithrix jacchus [16] = assay: Antimigraine activity in human CGRPalpha-induced migraine marmoset model assessed as reduction in facial blood flow at 7 mg/kg, sc administered 30 mins after CGRPalpha stimulation measured after 15 mins by laser doppler method relative to control; format: functional; parameters: scale not given: the % may be the effect or the level left; settings: 0.25 h; method in brief: as §2
[17] = Cmax in Cynomolgus monkey at 10 mg/kg, po; format: ADME, organism-based, Macaca fascicularis; parameters: route oral, dose 10 mg/kg; settings: in vivo
[18] = Total plasma concentration in human CGRPalpha-induced migraine marmoset model at 7 mg/kg, sc measured after 15 to 105 mins; format: ADME, organism-based, Callithrix jacchus; settings: in vivo, time 15-105 min; method in brief: as §1
[19] = Cmax in rat at 10 mg/kg, po; format: ADME, organism-based; parameters: route oral, dose 10 mg/kg; settings: in vivo; method in brief: as §3
[20] = Permeability of compound at pH 5.5 by PAMPA assay; format: ADME; settings: read-out: permeability
Callithrix jacchus [21] = assay: Antimigraine activity in human CGRPalpha-induced migraine marmoset model assessed as reduction in facial blood flow at 7 mg/kg, sc administered 30 mins after CGRPalpha stimulation measured after 15 to 105 mins by laser doppler method relative to control; format: functional; parameters: scale not given: the % may be the effect or the level left; settings: time 15-105 min; method in brief: as §2

T1 sequence (Q16602 whole entry, one chain of several): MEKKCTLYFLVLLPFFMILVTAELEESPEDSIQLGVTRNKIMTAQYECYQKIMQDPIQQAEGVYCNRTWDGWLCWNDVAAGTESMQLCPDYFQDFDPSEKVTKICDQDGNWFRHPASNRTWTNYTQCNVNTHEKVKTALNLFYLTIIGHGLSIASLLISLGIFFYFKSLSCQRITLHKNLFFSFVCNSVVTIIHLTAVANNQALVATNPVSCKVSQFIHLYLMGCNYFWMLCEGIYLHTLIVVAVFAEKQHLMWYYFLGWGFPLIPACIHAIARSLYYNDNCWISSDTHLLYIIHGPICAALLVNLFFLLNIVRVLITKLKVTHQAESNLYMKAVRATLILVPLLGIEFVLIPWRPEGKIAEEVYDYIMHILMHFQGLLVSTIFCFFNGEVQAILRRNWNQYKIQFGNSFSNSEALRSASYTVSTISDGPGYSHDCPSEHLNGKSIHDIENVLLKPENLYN

SMILES | Ki [1] | remaining at 10 min [2] | remaining at 10 min [3] | remaining at 10 min [4] | Cmax [19] | also measured
O=C(C[C@@H]1Cc2cc(Cl)c3[nH]ncc3c2CN(CC(F)(F)F)C1=O)N1CCC(N2CCc3ccccc3NC2=O)CC1 | 0.046 nM |  |  |  |  | IC50 (Cytochrome P450 3A4): 100 nM
O=C(C[C@@H]1Cc2cc(Cl)c3[nH]cnc3c2CN(CC(F)(F)F)C1=O)N1CCC(N2CCc3ccccc3NC2=O)CC1 | 0.17 nM | 24% | 26% | 7% |  | 
Cn1c(=O)[nH]c2c(Cl)cc3c(c21)CN(CC(F)(F)F)C(=O)[C@H](CC(=O)N1CCC(N2CCc4ccccc4NC2=O)CC1)C3 | 0.015 nM | 75% | 36% | 35% | 96 nM | Papp B→A [5]: 19.6 ×10⁻⁶ cm/s; concentration [6]: 40 nM; Activity (Callithrix jacchus [7]): 85%; solubility [8]: < 1 µg/mL; Activity (Callithrix jacchus [9]): 79%; Papp [10]: 19.2 ×10⁻⁶ cm/s; bioavailability [11]: 1%; fraction unbound [12]: 0.023; Papp A→B [13]: < 1.5 ×10⁻⁶ cm/s; IC50 [14]: 0.06 nM; IC50 (Cytochrome P450 3A4): 8100 nM; Activity (Callithrix jacchus [15]): 87%; Activity (Callithrix jacchus [16]): 57%; Cmax [17]: 35 nM; concentration [18]: 170 nM
O=C(C[C@@H]1Cc2cc(Cl)c3[nH]c(=O)[nH]c3c2CN(CC(F)(F)F)C1=O)N1CCC(N2CCc3ccccc3NC2=O)CC1 | 0.019 nM | 71% | 60% | 41% | 3 nM | 
O=C(C[C@@H]1Cc2cc(Cl)c3c(c2CN(CC(F)(F)F)C1=O)C(F)(F)C(=O)N3)N1CCC(n2c(=O)[nH]c3ncccc32)CC1 | 0.13 nM | 28% | 91% | 82% | 4 nM | Papp [20]: 9.9 ×10⁻⁶ cm/s; Papp B→A [5]: 25.7 ×10⁻⁶ cm/s; Activity (Callithrix jacchus [7]): 56%; solubility [8]: 15 µg/mL (≈ 23.9 µM); Papp [10]: 8.7 ×10⁻⁶ cm/s; fraction unbound [12]: 0.054; Papp A→B [13]: < 1.5 ×10⁻⁶ cm/s; IC50 (Cytochrome P450 3A4): > 40000 nM; Activity (Callithrix jacchus [15]): 48%; Activity (Callithrix jacchus [16]): 47%; concentration [18]: 140 nM
O=C(C[C@@H]1Cc2cc(Cl)c3[nH]nnc3c2CN(CC(F)(F)F)C1=O)N1CCC(n2c(=O)[nH]c3ncccc32)CC1 | 0.44 nM | 64% | 62% | 90% |  | 
O=C(C[C@@H]1Cc2cc(Cl)c3[nH]c(=O)n(CC(F)(F)F)c3c2CN(CC(F)(F)F)C1=O)N1CCC(N2CCc3ccccc3NC2=O)CC1 | 0.02 nM | 87% | 58% | 54% | 270 nM | Papp [20]: 51.3 ×10⁻⁶ cm/s; Papp B→A [5]: 2.4 ×10⁻⁶ cm/s; Activity (Callithrix jacchus [7]): 84%; solubility [8]: < 1 µg/mL; fraction unbound [12]: 0.009; Papp A→B [13]: < 1.5 ×10⁻⁶ cm/s; IC50 [14]: 0.12 nM; IC50 (Cytochrome P450 3A4): 8400 nM; Activity (Callithrix jacchus [15]): 65%; Activity (Callithrix jacchus [16]): 26%; Cmax [17]: 87 nM; concentration [18]: 80 nM
CCn1c(=O)[nH]c2c(Cl)cc3c(c21)CN(CC(F)(F)F)C(=O)[C@H](CC(=O)N1CCC(N2CCc4ccccc4NC2=O)CC1)C3 | 0.014 nM | 59% | 44% | 22% | 230 nM | Activity (Callithrix jacchus [21]): 67%; IC50 [14]: 0.09 nM; Cmax [17]: 230 nM
N#Cc1c[nH]c2c(Cl)cc3c(c12)CN(CC(F)(F)F)C(=O)[C@H](CC(=O)N1CCC(n2c(=O)[nH]c4ncccc42)CC1)C3 | 0.06 nM | 7% | 40% | 40% |  | 
O=C(C[C@@H]1Cc2cc(Cl)c3[nH]c(=O)oc3c2CN(CC(F)(F)F)C1=O)N1CCC(n2c(=O)[nH]c3ncccc32)CC1 | 0.12 nM | 63% | 49% | 64% | 36 nM | 
O=C(C[C@@H]1Cc2cc(Cl)c3c(c2CN(CC(F)(F)F)C1=O)C(F)(F)C(=O)N3)N1CCC(N2CCc3ccccc3NC2=O)CC1 | 0.069 nM | 8.1% | 22% | 35% | 480 nM | 
Cn1c(=O)[nH]c2c(Cl)cc3c(c21)CN(CC(F)(F)F)C(=O)[C@H](CC(=O)N1CCC(N2CCc4ncccc4NC2=O)CC1)C3 | 0.043 nM | 100% | 73% | 56% | 11 nM | 
O=C(C[C@@H]1Cc2cc(Cl)c3[nH]ccc3c2CN(CC(F)(F)F)C1=O)N1CCC(N2CCc3ccccc3NC2=O)CC1 | 0.85 nM | 1.6% | 0.9% | 0.8% |  | 
N#Cc1c[nH]c2c(Cl)cc3c(c12)CN(CC(F)(F)F)C(=O)[C@H](CC(=O)N1CCC(N2CCc4ccccc4NC2=O)CC1)C3 | 0.06 nM | 26% | 38% | 11% |  | 
O=C(C[C@@H]1Cc2cc(Cl)c3[nH]c(=O)n(CC(F)(F)F)c3c2CN(CC(F)(F)F)C1=O)N1CCC(n2c(=O)[nH]c3ncccc32)CC1 | 0.026 nM | 41% | 90% | 90% | 3 nM | Papp [20]: 2.8 ×10⁻⁶ cm/s; Papp B→A [5]: 16.5 ×10⁻⁶ cm/s; solubility [8]: < 1 µg/mL; Papp [10]: 2.3 ×10⁻⁶ cm/s; Papp A→B [13]: < 1.5 ×10⁻⁶ cm/s
NC(=O)c1c[nH]c2c(Cl)cc3c(c12)CN(CC(F)(F)F)C(=O)[C@H](CC(=O)N1CCC(n2c(=O)[nH]c4ncccc42)CC1)C3 | 0.4 nM | 70% | 80% | 80% |  | 
